Data from ChEMBL document CHEMBL4334468, “Exploring Mitochondria-Mediated Intrinsic Apoptosis by New Phytochemical Entities: An Explicit Observation of Cytochrome c Dynamics on Lung and Melanoma Cancer Cells” (J Med Chem, 2019).
Active and inactive are the calls of the source. The rule behind the calls is not given here.

Legend:
A-375 [1] = assay: Cytotoxicity in human A375 cells assessed as reduction in cell viability incubated for 24 hrs by MTT assay; assay type: functional, cell-based
In short: (§1)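 MTT viability assay on A375 melanoma, A549 lung adenocarcinoma and WI-38 normal lung fibroblast cells after 24 and 48 h treatment. IC50 values are in µM, expressed as mean ± SD.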

A-375 [2] = assay: Cytotoxicity in human A375 cells assessed as reduction in cell viability incubated for 48 hrs by MTT assay; assay type: functional, cell-based; in short: as §1
A549 [3] = assay: Cytotoxicity in human A549 cells assessed as reduction in cell viability incubated for 24 hrs by MTT assay; assay type: functional, cell-based; in short: as §1
A549 [4] = assay: Cytotoxicity in human A549 cells assessed as reduction in cell viability incubated for 48 hrs by MTT assay; assay type: functional, cell-based; in short: as §1
WI-38 [5] = assay: Cytotoxicity in human WI38 cells assessed as reduction in cell viability incubated for 24 hrs by MTT assay; assay type: cell-based; in short: as §1
WI-38 [6] = assay: Cytotoxicity in human WI38 cells assessed as reduction in cell viability incubated for 48 hrs by MTT assay; assay type: cell-based; in short: as §1
[7] = Antioxidant activity assessed as DPPH radical scavenging activity at 1 to 1000 ug/ml incubated for 30 mins by spectrophotometry; assay type: functional
[8] = Antioxidant activity at 1 to 1000 ug/ml incubated for 90 mins by FRAP assay; assay type: functional
[9] = Antioxidant activity assessed as hydroxyl radical scavenging activity at 1 to 1000 ug/ml incubated for 1 hr; assay type: functional
A549 [10] = assay: Induction of GSH depletion in human A549 cells by fluorimetry; assay type: functional, cell-based
A-375 [11] = assay: Induction of GSH depletion in human A375 cells by fluorimetry; assay type: functional, cell-based
[12] = Homo sapiens, A549, 48 h, read-out: IC50
[13] = Homo sapiens, A-375, 24 h, read-out: IC50
[14] = Homo sapiens, A-375, 48 h, read-out: IC50
[15] = Homo sapiens, A549, 24 h, read-out: IC50
[16] = Homo sapiens, WI-38, 48 h, read-out: IC50

Structure (SMILES) | IC50 (A-375 [1]; a-375) | IC50 (A-375 [2]; a-375) | IC50 (A549 [3]; a549) | IC50 (A549 [4]; [12]) | IC50 (WI-38 [5]; wi-38) | IC50 (WI-38 [6]; wi-38) | IC50 (A-375 [1]; [13]) | IC50 (A-375 [2]; [14]) | IC50 (A549 [3]; [15]) | IC50 (A549 [4]; a549) | IC50 (WI-38 [6]; [16]) | Activity [7] | Activity [8] | Activity [9] | Activity (A549 [10]) | Activity (A-375 [11]) | IC50 (WI-38 [5]; Homo sapiens, WI-38, 24 h, read-out: IC50)
COc1cc(C2Oc3cc(-c4cc(=O)c5c(O)cc(O)cc5o4)ccc3OC2c2cc(-c3ccc(C)cc3)on2)ccc1O (configuration not stated) | Not Active | Not Active | Not Active | 77.4 µM | Non-Toxic | Non-Toxic |  |  |  |  |  |  |  |  |  |  | 
COc1cc(C2Oc3cc(-c4cc(=O)c5c(O)cc(O)cc5o4)ccc3OC2C=O)ccc1O (configuration not stated) |  |  |  | 87.8 µM | Non-Toxic | Non-Toxic | 63 µM | 43.8 µM | 96 µM |  |  |  |  |  |  |  | 
COc1cc(C2Oc3cc(-c4cc(=O)c5c(O)cc(O)cc5o4)ccc3OC2c2cc(Cc3ccccc3)on2)ccc1O (configuration not stated) |  |  |  | 3.9 µM | Non-Toxic | Non-Toxic | 4.6 µM | 0.9 µM | 7 µM |  |  |  |  |  |  |  | 
COc1cc(C2Oc3cc(-c4cc(=O)c5c(O)cc(O)cc5o4)ccc3OC2c2cc(C(=O)Nc3ccc(C(F)(F)F)cc3)on2)ccc1O (configuration not stated) |  |  |  | 0.76 µM | Non-Toxic | Non-Toxic | 4 µM | 0.95 µM | 3.6 µM |  |  |  |  |  |  |  | 
COc1cc(C2Oc3cc(-c4cc(=O)c5c(O)cc(O)cc5o4)ccc3OC2/C=C2/C(=O)ONC2c2ccc(C)cc2)ccc1O (configuration not stated) |  |  |  | 9 µM | Non-Toxic | Non-Toxic | 9.2 µM | 6.7 µM | 12.7 µM |  |  |  |  |  |  |  | 
COc1cc(C2Oc3cc(-c4cc(=O)c5c(O)cc(O)cc5o4)ccc3OC2/C=C2/C(=O)ONC2C)ccc1O (configuration not stated) | Not Active | Not Active | Not Active |  | Non-Toxic | Non-Toxic |  |  |  | Not Active |  |  |  |  |  |  | 
COc1cc(C2Oc3cc(-c4cc(=O)c5c(O)cc(O)cc5o4)ccc3OC2c2cc(C(C)(C)O)on2)ccc1O (configuration not stated) |  |  |  | 2.9 µM | Non-Toxic | Non-Toxic | 1.43 µM | 0.65 µM | 4.8 µM |  |  |  |  |  |  |  | 
COc1cc(C2Oc3cc(-c4cc(=O)c5c(O)cc(O)cc5o4)ccc3OC2c2cc(C(=O)NC3CCCCC3)on2)ccc1O (configuration not stated) |  |  |  | 14.5 µM | Non-Toxic | Non-Toxic | 66.8 µM | 28.8 µM | 80 µM |  |  |  |  |  |  |  | 
COc1cc(C2Oc3cc(-c4cc(=O)c5c(O)cc(O)cc5o4)ccc3OC2/C=C2/C(=O)ON(c3ccccc3)C2C)ccc1O (configuration not stated) | Not Active | Not Active |  | 71.5 µM | Non-Toxic | Non-Toxic |  |  | 83 µM |  |  |  |  |  |  |  | 
COc1cc(C2Oc3cc(-c4cc(=O)c5c(O)cc(O)cc5o4)ccc3OC2c2cc(C(=O)NS(=O)(=O)c3ccccc3)on2)ccc1O (configuration not stated) |  |  |  | 6.3 µM | Non-Toxic | Non-Toxic | 7.2 µM | 3.5 µM | 51 µM |  |  |  |  |  |  |  | 
COc1cc(C2Oc3cc(-c4cc(=O)c5c(O)cc(O)cc5o4)ccc3OC2/C=C2/C(=O)ONC2C(F)(F)F)ccc1O (configuration not stated) |  |  |  | 16.4 µM | Non-Toxic |  | 2 µM | 0.83 µM | 2.1 µM |  | 95 µM |  |  |  |  |  | 
CCCC1NOC(=O)/C1=C/C1Oc2ccc(-c3cc(=O)c4c(O)cc(O)cc4o3)cc2OC1c1ccc(O)c(OC)c1 (configuration not stated) |  |  | Not Active |  | Non-Toxic | Non-Toxic | 92.7 µM | 60 µM |  | Not Active |  |  |  |  |  |  | 
COc1cc(C2Oc3cc(-c4cc(=O)c5c(O)cc(O)cc5o4)ccc3OC2/C=C2/C(=O)ONC2c2ccc(Cl)cc2)ccc1O (configuration not stated) |  |  |  | 1.2 µM | Non-Toxic | Non-Toxic | 1.2 µM | 0.94 µM | 2 µM |  |  |  |  |  |  |  | 
COc1cc(C2Oc3cc(-c4cc(=O)c5c(O)cc(O)cc5o4)ccc3OC2CO)ccc1O (configuration not stated) |  |  |  | 68 µM | Non-Toxic | Non-Toxic | 71.6 µM | 49.2 µM | 88.6 µM |  |  | inactive | inactive | inactive | inactive | inactive | 
COc1cc(C2Oc3cc(-c4cc(=O)c5c(O)cc(O)cc5o4)ccc3OC2/C=C2/C(=O)ONC2c2ccc(F)cc2)ccc1O (configuration not stated) |  |  |  | 7.5 µM | Non-Toxic | Non-Toxic | 13.7 µM | 7.9 µM | 1.4 µM |  |  |  |  |  |  |  | 
COc1cc(C2Oc3cc(-c4cc(=O)c5c(O)cc(O)cc5o4)ccc3OC2c2cc(CN)on2)ccc1O (configuration not stated) |  |  |  | 2.2 µM | Non-Toxic | Non-Toxic | 7.5 µM | 4.6 µM | 5.2 µM |  |  |  |  |  |  |  | 
COc1cc(C2Oc3cc(-c4cc(=O)c5c(O)cc(O)cc5o4)ccc3OC2c2cc(C(=O)NS(=O)(=O)c3ccc(Cl)cc3)on2)ccc1O (configuration not stated) |  |  |  | 6.6 µM | Non-Toxic |  | 6.2 µM | 4.2 µM | 8.7 µM |  | 54.6 µM |  |  |  |  |  | 
COc1cc(C2Oc3cc(-c4cc(=O)c5c(O)cc(O)cc5o4)ccc3OC2c2noc(C)c2CO)ccc1O (configuration not stated) |  |  |  | 51 µM | Non-Toxic | Non-Toxic | 68.7 µM | 46.5 µM | 68 µM |  |  |  |  |  |  |  | 
COc1cc(C2Oc3cc(-c4cc(=O)c5c(O)cc(O)cc5o4)ccc3OC2c2cc(CO)on2)ccc1O (configuration not stated) | Not Active |  | Not Active |  | Non-Toxic | Non-Toxic |  | 74.9 µM |  | Not Active |  |  |  |  |  |  | 
COc1cc(C2Oc3cc(-c4cc(=O)c5c(O)cc(O)cc5o4)ccc3OC2/C=C2/C(=O)ONC2c2ccccc2)ccc1O (configuration not stated) |  |  |  | 10 µM | Non-Toxic | Non-Toxic | 18.5 µM | 15.6 µM | 13.5 µM |  |  |  |  |  |  |  | 
COc1cc(C2Oc3cc(-c4cc(=O)c5c(O)cc(O)cc5o4)ccc3OC2/C=C2/C(=O)ON(C)C2C)ccc1O (configuration not stated) |  |  |  | 3.8 µM | Non-Toxic |  | 3.1 µM | 2.4 µM | 4.5 µM |  | 68 µM |  |  |  |  |  | 
COc1cc(C2Oc3cc(-c4cc(=O)c5c(O)cc(O)cc5o4)ccc3OC2/C=C2/C(=O)ONC2CCl)ccc1O (configuration not stated) |  |  |  | 0.07 µM |  |  | 0.04 µM | 0.035 µM | 0.095 µM |  | 4.9 µM |  |  |  |  |  | 5.5 µM
